High-throughput results as filed in PubChem BioAssay.
Compounds with a hit are over-represented: about 1.5% of the library has one in this group of screens.
CHT PAM = allosterically activates the human high affinity choline transporter; B-score at 10 µM; AID 488977; CHT-expressing cells, membrane potential dye, choline EC20; stronger effect = higher value; LV-AA mutant CHT in HEK293 cells; Q9GZV3; 310,000 compounds, 0.49% hits;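 active = initial fluorescence not abnormally high and integrated response B-score, plate-corrected, over 3 SD above library mean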
Target sequence (Q9GZV3 whole entry, looked up): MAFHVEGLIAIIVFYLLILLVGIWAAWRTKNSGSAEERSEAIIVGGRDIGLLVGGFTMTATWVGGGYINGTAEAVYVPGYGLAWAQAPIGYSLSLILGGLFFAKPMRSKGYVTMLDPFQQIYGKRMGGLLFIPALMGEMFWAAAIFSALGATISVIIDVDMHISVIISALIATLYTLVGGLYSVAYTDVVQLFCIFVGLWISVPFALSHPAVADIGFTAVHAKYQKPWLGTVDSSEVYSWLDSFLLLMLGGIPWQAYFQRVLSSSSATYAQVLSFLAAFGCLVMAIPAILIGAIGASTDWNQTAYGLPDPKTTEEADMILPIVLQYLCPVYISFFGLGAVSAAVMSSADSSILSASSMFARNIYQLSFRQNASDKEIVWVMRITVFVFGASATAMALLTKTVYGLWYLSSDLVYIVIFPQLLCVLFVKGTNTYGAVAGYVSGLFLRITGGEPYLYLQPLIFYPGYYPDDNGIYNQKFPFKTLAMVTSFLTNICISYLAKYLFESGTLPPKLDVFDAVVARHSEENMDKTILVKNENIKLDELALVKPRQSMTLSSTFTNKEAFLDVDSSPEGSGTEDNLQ
T cell modulator = T cell immune modulation candidate; response (vesicle binding), % at 7 µM; 330,000 compounds, 0.068% hits; 2C CD8+ T cell-vesicle binding, flow cytometry; stronger effect = lower value; AID 2052;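 active = response, share of CD8 T cells binding vesicles, and their 90th percentile fluorescence all below set limits, cut at about 80% in these data, passing the limit was not always enough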;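 note: values below 100% mean blocked vesicle binding to the CD8+ T cells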
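Also added: QL9-peptide-loaded Drosophila micro-vesicles bearing Ld, ICAM-1 and B7-1; Test system: purified 2C TCR transgenic mouse naive CD8+ T cells; Measured by: cytometric PE anti-B7-1 and Alexa647 anti-CD8 signals after 1% paraformaldehyde fixation; Timing: binding step 1.5 h, 37 °C, antibody labelling 20 min, ice.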
CHT block = inhibits the human high affinity choline transporter; Q9GZV3; CHT-expressing cells, membrane potential dye, choline response; stronger effect = lower value; B-score at 10 µM; 310,000 compounds, 0.86% hits; AID 488975;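 active = B-score over 3 SD under the library average, and starting fluorescence ratio not unusually high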;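 note: choline stimulus applied at its EC90 after an EC20 pre-addition; B-score computed on integrated fluorescence ratio after choline addition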
VLA-4 inh = inhibition in a human VLA-4 binding assay; inhibition, % (about 7 µM as worked out from the volumes in the protocol); P13612; VLA-4 expressing cells, ligand binding flow cytometry; 330,000 compounds, 0.2% hits; in the data active = inhibition above about 50%
CHT inh conf = confirmation of human choline transporter CHT inhibitors | shares compounds with CHT block | CHT-expressing cells, choline membrane potential dye; LV-to-AA substituted CHT, HEK293 cells | CHT activity remaining % of control (stronger effect = lower value), % at 10 µM | 2,400 compounds, 70% hits | AID 493221;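 active = choline transporter activity left, mean of duplicates at 10 µM, below buffer-only control mean minus 3 SD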;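 note: depolarization triggered by choline at its EC90 following an EC20 pre-addition; 0% = hemicholinium-3 full block and 100% = buffer-only control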
HEK293 CHT ctr = counter-screen for CHT inhibitors: effect in parental HEK293 cells; shares compounds with CHT block; membrane potential dye, choline response; active = decrease or increase beyond buffer ±3SD; membrane potential ratio readout (active if shifted either direction beyond buffer ±3SD; no single direction) at 10 µM; 2,400 compounds, 4% hits; AID 493222;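 note: parental cells lack the transporter so any hit is non-specific; ratio is peak minus trough fluorescence over baseline after EC90 choline challenge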
* = called active by the depositor; i = inactive; nt = no result shown.

SMILES	CHT PAM	T cell modulator	CHT block	VLA-4 inh	CHT inh conf	HEK293 CHT ctr
O=C(Nc1ccc(Cc2ccncc2)cc1)c1cc(F)c(F)cc1Cl	i	207.3	-8.54*	16.9	i	i
CCN(CC(=O)Nc1c(F)cccc1F)C(=O)Cn1c(=O)cnc2ccccc21	nt	357.9	nt	10.6	nt	nt
Cc1ccc(C(=O)N2CCN(c3ccccc3Cl)CC2)cc1[N+](=O)[O-]	i	425.5	i	2.9	nt	nt
Cc1ccc(C)[n+](CC(=O)c2ccc(-c3ccccc3)cc2)c1	i	165.2	-4.95*	10.3	25.0%*	i
CC1=CC(=O)C(C(C)C)=C/C1=N/OS(=O)(=O)c1ccccc1	i	103.6	-9.6*	0.0	64.1%*	i
O=C(COC(=O)C12CC3CC(CC(C3)C1)C2)NNC(=O)c1ccccc1	nt	447.9	nt	-1.8	nt	nt
COc1ccccc1N1CCN(CCCNc2c(C)c(=O)n(C)c(=O)n2C)CC1	i	469.4	i	33.0	nt	nt
CSc1ccccc1NC(=O)Nc1ccccc1Cl	i	157.2	i	6.2	nt	nt
Cc1cc(N2CCN(C)CC2)nc2ccc(NC(=S)NCCC(C)C)cc12	i	227.2	i	2.5	nt	nt
N#C/C(=N\Nc1ccccc1Cl)C(=O)c1ccccc1	i	188.8	i	-3.6	nt	nt
Oc1ccc(-c2nc(-c3ccc(O)c(O)c3)cs2)cc1	i	343.9	-5.03*	28.0	67.8%*	i
CCN(CC)c1ccc(NC(=O)CNCc2ccccc2Cl)c(C)c1	i	173.0	-5.19*	7.8	57.4%*	i
CCN1CCN(c2cc(C)c3cc(NC(=S)N4CCOCC4)ccc3n2)CC1	i	285.2	-5.85*	1.3	38.6%*	i
Cc1ccc(-c2c(C(=O)O)c(C(=O)O)c3n2CCC3)cc1	i	i	i	-3.5	nt	nt
Cc1ccc2nc(-c3ccncc3)cc(-c3ccccc3)c2c1	i	224.3	i	0.7	nt	nt
COc1ccc(C(=O)c2c3ccc(C(F)(F)F)cc3[n+]([O-])n2CCCN)cc1	i	114.9	-6.35*	7.7	21.5%*	i
Cc1cc(C)nc(SCc2cc(=O)c(OC(=O)c3cc([N+](=O)[O-])ccc3Cl)co2)n1	i	879.4	-7.36*	-5.5	28.2%*	i
Cc1ncoc1C(=O)Nc1ccc(Oc2ccccc2)cc1	i	418.7	-5.96*	4.4	56.9%*	i
CCOC(=O)C1(Cc2ccccc2Cl)CCN(S(=O)(=O)N(C)C)CC1	i	366.6	i	11.4	nt	nt
Cc1ccc(CNc2ncc(-c3ccccc3)n2C)o1	i	376.6	-5.06*	2.2	33.8%*	i
Cc1cc(=O)oc(C)c1C(=O)Nc1cccc(F)c1	i	994.4	i	-6.4	nt	nt
CC(C)c1ccc(NC(=O)NC2(C(=O)NCc3cccnc3)CCCCC2)cc1	i	363.2	i	6.9	nt	nt
CC(C)c1ccc(/C=C/c2ccc(=O)n(C)n2)cc1	i	179.5	-6.9*	7.2	i	i
O=S(=O)(NC1CCN(Cc2ccccc2)CC1)c1cccc(S(=O)(=O)N2CCOCC2)c1	i	370.0	i	7.3	nt	nt
COC(=O)Cn1c2c(c3cc(C)ccc31)CCCC2	i	244.2	i	4.3	nt	nt
SMILES	CHT PAM	T cell modulator	CHT block	VLA-4 inh	CHT inh conf	HEK293 CHT ctr
Cc1cc(C)nc(N2CCC(C(=O)NCc3ccco3)CC2)n1	i	398.4	i	5.2	nt	nt
CCC(NC(=O)CCc1c(C)c2cc3c(-c4ccccc4)coc3cc2oc1=O)C(=O)O (centres undefined)	i	204.5	i	7.3	nt	nt
Cc1ccc(N(CC(=O)NC(C)C)C(=O)CCC(=O)Nc2nccs2)c(C)c1	i	210.9	i	0.3	nt	nt
Cc1ccc[n+](CC(=O)Nc2cc(C(F)(F)F)ccc2N2CCOCC2)c1	i	178.7	-8*	-0.5	25.1%*	i
Cc1ccc(NS(=O)(=O)c2cc(N)ccc2Cl)c(C)c1	i	217.8	i	5.1	nt	nt
CCOC(=O)C1(CCOc2ccccc2)CCN(Cc2ccc(O)c(OCC)c2)CC1	i	204.4	i	-0.7	nt	nt
COc1ccc(C(=O)C2CCCN(C(=O)c3noc4c3CCCC4)C2)cc1F (centres undefined)	i	198.4	i	-3.6	47.2%*	i
O=C(CSc1cn[nH]n1)Nc1ccccc1C(=O)O	i	177.7	i	-8.3	nt	nt
CCC(C(=O)OCC(=O)NCc1ccc2c(c1)OCO2)c1ccccc1 (centres undefined)	nt	239.4	nt	18.2	nt	nt
O=C(NNC(=S)Nc1ccccc1)c1cc(Br)ccc1Cl	i	170.1	-5.76*	-0.4	54.4%*	i
Cc1nnc(SCc2cc(=O)oc3ccc4ccccc4c23)n1Cc1ccccc1	i	887.5	i	-7.9	nt	nt
CS(=O)(=O)n1nc(OC(=O)c2cccc3ccccc23)cc1N	i	897.2	-5.45*	8.6	63.1%*	i
COc1ccc(OC)c(Cc2nnc(CCC(=O)NCc3ccsc3)o2)c1	i	i	i	-6.0	nt	nt
Cc1cccc(C)c1NC(=O)CSc1cc(C(=O)c2nccn2C)c2ccccc2n1	i	248.4	-9.55*	-2.6	i	i
CCN1CCCC1CNC(=O)c1ccc2c(c1)N(Cc1cccc(Cl)c1)C(=O)c1ccccc1S2(=O)=O (centres undefined)	i	468.3	-11.7*	18.5	27.5%*	i
Cc1cccc(C)c1-n1cccc1/C=C1/C(=N)N2C(=NC1=O)SN=C2S(C)(=O)=O	i	623.5	-5.49*	3.4	50.5%*	i
CCN1CCN(c2cc(C)c3cc(NC(=S)N4CCC5(CC4)OCCO5)ccc3n2)CC1	i	531.2	-5.02*	0.1	39.6%*	i
COc1cc(C(=O)OCC(=O)NCCC2=CCCCC2)ccc1OCC(C)C	i	140.5	i	9.3	nt	nt
NC(=O)CC(NC(=O)c1ccccc1)c1ccc(N2CCc3ccccc3C2)c([N+](=O)[O-])c1 (centres undefined)	i	435.6	-9.49*	27.1	17.9%*	i
Cc1ccc(C)c(C(=O)COc2ncnc3ccccc23)c1	i	299.6	-5.2*	17.4	42.0%*	i
